According to ChEMBL document CHEMBL3351548, “UNC2025, a potent and orally bioavailable MER/FLT3 dual inhibitor” (J Med Chem, 2014):
Active and inactive are the calls of the source. No cut-off for these calls is given here.

How the values were obtained:
[1] = Cmax in Swiss albino mouse at 3 mg/kg, iv; type: ADME, organism-based; set-up: dose 3 mg/kg, route intravenous; conditions: in vivo
Outline: (§1)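 Mouse PK after single intravenous or oral dose; n = 3 mice per time point. Parameters reported: T1/2, Cmax, AUClast, Vss and CL for iv; Tmax, Cmax, AUClast and %F for po. One iv formulation given is 7.5% v/v N-methyl pyrrolidone with 20% cremophor EL in water.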

[2] = system: Mus musculus; test: Oral bioavailability in Swiss albino mouse at 3 mg/kg; type: ADME, organism-based; conditions: in vivo; outline: as §1
[3] = Volume of distribution at steady state in Swiss albino mouse at 3 mg/kg, iv; type: ADME, organism-based; set-up: dose 3 mg/kg, route intravenous; conditions: in vivo, read-out: Vdss; outline: as §1
[4] = Tmax in Swiss albino mouse at 3 mg/kg, po; type: ADME, organism-based; set-up: dose 3 mg/kg, route oral; conditions: in vivo; outline: as §1
[5] = Clearance in Swiss albino mouse at 3 mg/kg, iv; type: ADME, organism-based; set-up: dose 3 mg/kg, route intravenous; conditions: in vivo; outline: as §1
[6] = Half life in Swiss albino mouse at 3 mg/kg, iv; type: ADME, organism-based; set-up: dose 3 mg/kg, route intravenous; conditions: in vivo; outline: as §1
[7] = Cmax in Swiss albino mouse at 3 mg/kg, po; type: ADME, organism-based; set-up: dose 3 mg/kg, route oral; conditions: in vivo; outline: as §1
[8] = AUClast in Swiss albino mouse at 3 mg/kg, po; type: ADME, organism-based; set-up: time 0 - last, dose 3 mg/kg, route oral; conditions: plasma; outline: as §1
[9] = AUClast in Swiss albino mouse at 3 mg/kg, iv; type: ADME, organism-based; set-up: time 0 - last, dose 3 mg/kg, route intravenous; conditions: plasma; outline: as §1
[10] = target: T1, Tyrosine-protein kinase Mer (Homo sapiens) (UniProt Q12866); conditions: A549, 50 to 300 nM
T1 sequence (whole entry): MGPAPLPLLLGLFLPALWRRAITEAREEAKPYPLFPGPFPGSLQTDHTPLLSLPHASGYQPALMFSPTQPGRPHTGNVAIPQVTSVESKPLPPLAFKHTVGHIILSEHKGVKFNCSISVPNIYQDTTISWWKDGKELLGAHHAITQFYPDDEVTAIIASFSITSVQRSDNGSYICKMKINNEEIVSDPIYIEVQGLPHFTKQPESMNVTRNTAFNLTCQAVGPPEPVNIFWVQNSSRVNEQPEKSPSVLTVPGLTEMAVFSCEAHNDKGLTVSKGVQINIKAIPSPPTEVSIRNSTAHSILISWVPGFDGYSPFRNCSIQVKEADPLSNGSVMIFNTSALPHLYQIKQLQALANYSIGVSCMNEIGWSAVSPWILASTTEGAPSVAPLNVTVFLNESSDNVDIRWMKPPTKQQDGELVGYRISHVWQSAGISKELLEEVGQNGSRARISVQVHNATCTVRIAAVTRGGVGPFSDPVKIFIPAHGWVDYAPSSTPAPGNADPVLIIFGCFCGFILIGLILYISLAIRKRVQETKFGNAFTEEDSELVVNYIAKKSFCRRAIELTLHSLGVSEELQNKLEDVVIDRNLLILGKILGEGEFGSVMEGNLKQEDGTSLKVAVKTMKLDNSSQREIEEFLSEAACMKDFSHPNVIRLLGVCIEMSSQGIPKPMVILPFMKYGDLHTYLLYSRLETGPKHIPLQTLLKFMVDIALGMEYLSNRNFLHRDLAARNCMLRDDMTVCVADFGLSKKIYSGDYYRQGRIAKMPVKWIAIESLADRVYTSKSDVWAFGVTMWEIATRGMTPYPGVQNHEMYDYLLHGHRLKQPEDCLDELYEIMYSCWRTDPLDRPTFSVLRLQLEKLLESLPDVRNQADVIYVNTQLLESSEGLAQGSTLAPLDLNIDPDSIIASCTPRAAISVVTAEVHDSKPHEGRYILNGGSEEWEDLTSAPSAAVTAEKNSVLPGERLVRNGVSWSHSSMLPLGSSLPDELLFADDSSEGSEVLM

[11] = target: Receptor-type tyrosine-protein kinase FLT3 (Homo sapiens) (UniProt P36888); conditions: MOLM-14, 10 to 50 nM
[12] = Plasma concentration in human 697 cells xenografted NOD.Cg-Prkdcscid Il2rgtm1Wjl/SzJ mouse at 3 mg/kg, po administered as single dose measured after 30 mins post dose; type: ADME, organism-based; set-up: dose 3 mg/kg, route oral
[13] = target: Mast/stem cell growth factor receptor Kit (Homo sapiens, UniProt P10721); test: Inhibition of Kit (unknown origin) by Off-chip Mobility Shift Assay
Outline: (§2)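 Kinase panel run in duplicate using a microcapillary electrophoresis (mobility shift) assay. Screening concentration was 100 nM. IC50 values were then determined at each kinase's ATP Km.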

[14] = system: 697; test: Inhibition of Mer phosphorylation in human 697 cells xenografted in NOD.Cg-Prkdcscid Il2rgtm1Wjl/SzJ mouse at 3 mg/kg, po administered as single dose measured after 30 mins post dose by densitometry relative to control; type: functional; conditions: Mus musculus, 697, 0.5 h
Outline: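 NSG mice received 2 × 10^6 697 B-ALL cells by tail-vein injection, with 14 days for engraftment. A single 3 mg/kg dose or saline vehicle (10 mL/kg) was given by oral gavage, and femurs were taken 30 min later. Marrow cells were held 10 min at room temperature in RPMI with 20% FBS and 240 μM pervanadate. Mer was then immunoprecipitated and p-Mer/total Mer quantified by Western densitometry; n = 6.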

[15] = Plasma protein binding in human 697 cells xenografted NOD.Cg-Prkdcscid Il2rgtm1Wjl/SzJ mouse at 3 mg/kg, po administered as single dose measured after 30 mins post dose; type: ADME, organism-based; set-up: dose 3 mg/kg, route oral; conditions: read-out: PPB (converted)
Outline: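 Plasma protein binding was measured in mice, n = 3.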

[16] = system: Plasma; test: Fraction unbound in plasma of human 697 cells xenografted NOD.Cg-Prkdcscid Il2rgtm1Wjl/SzJ mouse at 3 mg/kg, po administered as single dose measured after 30 mins post dose; type: ADME, organism-based; set-up: dose 3 mg/kg, route oral; conditions: in vivo, 0.5 h
[17] = target: T2, NUAK family SNF1-like kinase 1 (Homo sapiens, UniProt O60285); test: Inhibition of Nuak1 (unknown origin) by Off-chip Mobility Shift Assay; outline: as §2
T2 sequence (O60285 whole entry): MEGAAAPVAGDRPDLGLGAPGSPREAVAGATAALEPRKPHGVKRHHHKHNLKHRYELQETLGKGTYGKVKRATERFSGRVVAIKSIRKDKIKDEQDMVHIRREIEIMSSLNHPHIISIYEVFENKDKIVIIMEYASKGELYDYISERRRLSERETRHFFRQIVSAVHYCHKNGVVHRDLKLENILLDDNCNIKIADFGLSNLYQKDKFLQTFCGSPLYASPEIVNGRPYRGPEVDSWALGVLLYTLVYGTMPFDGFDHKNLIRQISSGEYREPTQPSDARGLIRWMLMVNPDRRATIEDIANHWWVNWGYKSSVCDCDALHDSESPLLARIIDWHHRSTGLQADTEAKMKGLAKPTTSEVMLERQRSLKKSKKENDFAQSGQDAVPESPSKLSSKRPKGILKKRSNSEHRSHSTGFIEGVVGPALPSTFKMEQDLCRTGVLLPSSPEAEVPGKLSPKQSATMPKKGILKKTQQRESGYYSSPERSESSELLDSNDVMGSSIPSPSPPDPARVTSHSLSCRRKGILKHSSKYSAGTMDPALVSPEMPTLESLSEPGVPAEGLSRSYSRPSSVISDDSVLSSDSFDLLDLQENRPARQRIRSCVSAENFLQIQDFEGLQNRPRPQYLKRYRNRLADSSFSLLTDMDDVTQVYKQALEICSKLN

[18] = target: STE20-like serine/threonine-protein kinase (Homo sapiens, UniProt Q9H2G2); test: Inhibition of SLK (unknown origin) by Off-chip Mobility Shift Assay; outline: as §2
[19] = target: NT-3 growth factor receptor (Homo sapiens, UniProt Q16288); test: Inhibition of TRKC (unknown origin) by Off-chip Mobility Shift Assay; outline: as §2
[20] = target: Hepatocyte growth factor receptor (Homo sapiens, UniProt P08581); test: Inhibition of Met (unknown origin) by Off-chip Mobility Shift Assay; outline: as §2
[21] = Clearance in Swiss albino mouse at 1 mg/kg, iv; type: ADME, organism-based; set-up: dose 1 mg/kg, route intravenous; conditions: in vivo; outline: as §1
[22] = system: Mus musculus; test: Oral bioavailability in Swiss albino mouse at 10 mg/kg; type: ADME, organism-based; conditions: in vivo; outline: as §1
[23] = Cmax in Swiss albino mouse at 1 mg/kg, iv; type: ADME, organism-based; set-up: dose 1 mg/kg, route intravenous; conditions: in vivo; outline: as §1
[24] = AUClast in Swiss albino mouse at 10 mg/kg, po; type: ADME, organism-based; set-up: time 0 - last, dose 10 mg/kg, route oral; conditions: plasma; outline: as §1
[25] = Half life in Swiss albino mouse at 1 mg/kg, iv; type: ADME, organism-based; set-up: dose 1 mg/kg, route intravenous; conditions: in vivo; outline: as §1
[26] = AUClast in Swiss albino mouse at 1 mg/kg, iv; type: ADME, organism-based; set-up: dose 1 mg/kg, route intravenous, time 0 - last; conditions: plasma; outline: as §1
[27] = Cmax in Swiss albino mouse at 10 mg/kg, po; type: ADME, organism-based; set-up: dose 10 mg/kg, route oral; conditions: in vivo; outline: as §1
[28] = Tmax in Swiss albino mouse at 10 mg/kg, po; type: ADME, organism-based; set-up: dose 10 mg/kg, route oral; conditions: in vivo; outline: as §1
[29] = Volume of distribution at steady state in Swiss albino mouse at 1 mg/kg, iv; type: ADME, organism-based; set-up: dose 1 mg/kg, route intravenous; conditions: in vivo, read-out: Vdss; outline: as §1
[30] = Kinetic solubility of the compound in normal saline at pH 7.4; type: physicochemical; conditions: buffer

Chain of NT-3 growth factor receptor (Q16288 whole entry): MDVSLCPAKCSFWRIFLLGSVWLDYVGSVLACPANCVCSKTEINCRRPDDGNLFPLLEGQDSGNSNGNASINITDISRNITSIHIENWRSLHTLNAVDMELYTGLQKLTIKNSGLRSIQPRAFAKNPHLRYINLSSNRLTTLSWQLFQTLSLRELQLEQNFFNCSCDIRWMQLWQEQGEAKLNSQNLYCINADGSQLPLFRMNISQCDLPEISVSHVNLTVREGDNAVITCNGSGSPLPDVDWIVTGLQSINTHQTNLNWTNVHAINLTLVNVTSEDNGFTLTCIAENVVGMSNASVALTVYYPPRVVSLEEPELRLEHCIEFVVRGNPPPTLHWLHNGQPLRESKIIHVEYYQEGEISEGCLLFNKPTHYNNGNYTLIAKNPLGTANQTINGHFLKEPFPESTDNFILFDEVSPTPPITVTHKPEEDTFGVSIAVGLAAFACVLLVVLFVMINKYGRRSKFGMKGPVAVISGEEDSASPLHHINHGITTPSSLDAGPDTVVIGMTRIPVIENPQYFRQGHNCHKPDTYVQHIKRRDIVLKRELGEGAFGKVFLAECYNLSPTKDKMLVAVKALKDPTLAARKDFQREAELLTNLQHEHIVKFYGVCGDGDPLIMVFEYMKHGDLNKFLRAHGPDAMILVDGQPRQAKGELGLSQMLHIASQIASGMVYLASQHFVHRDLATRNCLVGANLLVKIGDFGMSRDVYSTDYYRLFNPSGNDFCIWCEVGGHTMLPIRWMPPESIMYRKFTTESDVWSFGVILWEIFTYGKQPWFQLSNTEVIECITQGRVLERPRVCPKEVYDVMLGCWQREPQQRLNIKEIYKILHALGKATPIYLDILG
Chain of Receptor-type tyrosine-protein kinase FLT3 (Homo sapiens) (P36888 whole entry): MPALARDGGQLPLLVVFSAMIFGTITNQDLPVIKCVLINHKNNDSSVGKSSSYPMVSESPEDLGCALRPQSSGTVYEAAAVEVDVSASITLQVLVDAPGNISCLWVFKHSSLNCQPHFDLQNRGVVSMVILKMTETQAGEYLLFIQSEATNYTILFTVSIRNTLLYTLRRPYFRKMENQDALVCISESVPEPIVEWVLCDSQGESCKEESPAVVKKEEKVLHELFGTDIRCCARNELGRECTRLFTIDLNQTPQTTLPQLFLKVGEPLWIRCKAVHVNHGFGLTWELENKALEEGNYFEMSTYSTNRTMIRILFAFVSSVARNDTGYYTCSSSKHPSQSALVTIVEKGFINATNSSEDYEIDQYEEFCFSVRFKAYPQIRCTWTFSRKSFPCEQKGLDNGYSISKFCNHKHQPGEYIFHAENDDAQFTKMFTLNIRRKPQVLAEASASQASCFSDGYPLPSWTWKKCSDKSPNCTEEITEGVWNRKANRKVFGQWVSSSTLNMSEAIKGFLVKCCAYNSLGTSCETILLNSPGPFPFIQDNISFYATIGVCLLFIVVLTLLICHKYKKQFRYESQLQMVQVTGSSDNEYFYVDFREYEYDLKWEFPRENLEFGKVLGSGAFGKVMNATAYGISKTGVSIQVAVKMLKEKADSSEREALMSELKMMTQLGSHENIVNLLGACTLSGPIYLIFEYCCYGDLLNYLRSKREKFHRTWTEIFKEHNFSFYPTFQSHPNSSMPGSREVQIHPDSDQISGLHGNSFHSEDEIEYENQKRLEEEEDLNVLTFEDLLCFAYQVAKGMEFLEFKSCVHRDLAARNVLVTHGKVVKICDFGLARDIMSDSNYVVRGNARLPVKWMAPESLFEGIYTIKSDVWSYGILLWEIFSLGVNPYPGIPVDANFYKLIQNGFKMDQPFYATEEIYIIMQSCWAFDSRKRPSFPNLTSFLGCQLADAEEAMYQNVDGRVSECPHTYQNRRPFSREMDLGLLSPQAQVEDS
Chain of STE20-like serine/threonine-protein kinase (Q9H2G2 whole entry): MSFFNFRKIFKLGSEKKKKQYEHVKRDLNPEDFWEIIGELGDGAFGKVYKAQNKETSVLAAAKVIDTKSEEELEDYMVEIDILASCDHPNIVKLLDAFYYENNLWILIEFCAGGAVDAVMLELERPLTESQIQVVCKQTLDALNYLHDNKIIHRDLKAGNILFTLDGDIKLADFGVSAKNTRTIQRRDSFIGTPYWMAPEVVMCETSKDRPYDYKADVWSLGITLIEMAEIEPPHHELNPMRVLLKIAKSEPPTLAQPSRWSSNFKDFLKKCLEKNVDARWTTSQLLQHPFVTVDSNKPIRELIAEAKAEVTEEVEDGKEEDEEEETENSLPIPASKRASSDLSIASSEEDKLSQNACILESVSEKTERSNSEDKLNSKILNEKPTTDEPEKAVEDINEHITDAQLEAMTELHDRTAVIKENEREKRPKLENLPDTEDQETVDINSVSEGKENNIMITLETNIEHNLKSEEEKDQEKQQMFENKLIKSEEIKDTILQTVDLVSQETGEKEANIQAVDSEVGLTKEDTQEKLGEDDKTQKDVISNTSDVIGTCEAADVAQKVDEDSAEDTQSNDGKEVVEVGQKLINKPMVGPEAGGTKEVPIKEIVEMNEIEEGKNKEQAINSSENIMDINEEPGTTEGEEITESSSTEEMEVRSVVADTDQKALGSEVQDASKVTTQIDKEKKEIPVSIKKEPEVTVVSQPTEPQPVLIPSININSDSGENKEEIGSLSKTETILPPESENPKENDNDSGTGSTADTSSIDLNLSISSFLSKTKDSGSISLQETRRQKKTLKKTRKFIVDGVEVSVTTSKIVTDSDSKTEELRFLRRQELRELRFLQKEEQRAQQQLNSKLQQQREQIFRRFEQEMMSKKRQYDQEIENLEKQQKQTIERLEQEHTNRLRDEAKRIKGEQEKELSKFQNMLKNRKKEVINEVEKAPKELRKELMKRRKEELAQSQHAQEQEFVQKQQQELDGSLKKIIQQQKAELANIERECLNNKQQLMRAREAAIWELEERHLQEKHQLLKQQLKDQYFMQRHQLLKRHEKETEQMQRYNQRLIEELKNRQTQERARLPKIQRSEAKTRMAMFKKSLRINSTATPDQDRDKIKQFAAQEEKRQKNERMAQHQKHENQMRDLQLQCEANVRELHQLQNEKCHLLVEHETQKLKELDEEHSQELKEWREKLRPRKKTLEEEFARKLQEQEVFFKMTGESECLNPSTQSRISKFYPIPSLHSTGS
Chain of Hepatocyte growth factor receptor (P08581 whole entry): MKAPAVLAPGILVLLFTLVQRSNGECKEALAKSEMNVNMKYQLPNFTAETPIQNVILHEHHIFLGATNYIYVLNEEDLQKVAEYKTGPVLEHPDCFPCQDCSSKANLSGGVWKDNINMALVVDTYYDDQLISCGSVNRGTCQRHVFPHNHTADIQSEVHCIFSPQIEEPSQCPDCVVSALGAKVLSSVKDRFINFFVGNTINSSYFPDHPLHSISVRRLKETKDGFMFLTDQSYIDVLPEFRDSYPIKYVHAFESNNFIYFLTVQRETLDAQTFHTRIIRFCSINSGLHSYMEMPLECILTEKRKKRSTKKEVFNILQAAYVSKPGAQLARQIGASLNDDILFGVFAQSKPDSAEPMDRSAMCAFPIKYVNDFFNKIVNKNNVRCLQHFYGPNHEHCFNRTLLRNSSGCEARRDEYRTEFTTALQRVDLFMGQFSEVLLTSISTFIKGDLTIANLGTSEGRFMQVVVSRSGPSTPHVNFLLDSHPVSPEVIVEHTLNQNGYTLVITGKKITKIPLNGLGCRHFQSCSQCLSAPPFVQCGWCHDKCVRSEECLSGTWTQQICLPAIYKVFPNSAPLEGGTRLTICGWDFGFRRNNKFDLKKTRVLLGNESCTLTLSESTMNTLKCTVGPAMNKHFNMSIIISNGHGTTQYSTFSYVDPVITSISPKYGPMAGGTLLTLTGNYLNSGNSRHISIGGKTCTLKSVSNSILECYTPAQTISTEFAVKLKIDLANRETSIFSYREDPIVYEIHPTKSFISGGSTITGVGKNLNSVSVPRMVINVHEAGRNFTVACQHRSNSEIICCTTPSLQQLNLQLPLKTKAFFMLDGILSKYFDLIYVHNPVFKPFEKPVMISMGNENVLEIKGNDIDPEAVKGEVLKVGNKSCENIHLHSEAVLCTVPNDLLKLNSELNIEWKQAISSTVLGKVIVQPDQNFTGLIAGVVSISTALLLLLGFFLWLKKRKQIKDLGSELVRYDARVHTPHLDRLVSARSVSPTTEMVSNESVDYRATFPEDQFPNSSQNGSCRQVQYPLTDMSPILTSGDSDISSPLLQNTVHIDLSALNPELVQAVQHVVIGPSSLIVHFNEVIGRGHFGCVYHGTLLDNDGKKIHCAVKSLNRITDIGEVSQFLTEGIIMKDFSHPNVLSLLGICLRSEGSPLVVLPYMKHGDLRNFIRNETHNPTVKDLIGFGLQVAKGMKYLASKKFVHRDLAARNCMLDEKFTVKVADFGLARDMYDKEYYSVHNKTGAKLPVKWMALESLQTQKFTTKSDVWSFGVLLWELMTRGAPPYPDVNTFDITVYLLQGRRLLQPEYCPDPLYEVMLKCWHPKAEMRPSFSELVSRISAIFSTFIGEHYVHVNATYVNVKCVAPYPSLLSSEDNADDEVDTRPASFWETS

| Structure (SMILES) | Cmax [1] | F [2] | Vd [3] | Tmax [4] | clearance [5] | half-life [6] | Cmax [7] | AUC(0-t) [8] | AUC(0-t) [9] | also measured |
| --- | --- | --- | --- | --- | --- | --- | --- | --- | --- | --- |
| CN1CCN(Cc2ccc(-c3cn([C@H]4CC[C@H](O)CC4)c4nc(NCCC5CC5)ncc34)cc2)CC1 | 6500 nM | 78% | 2 L/kg | 60 min | 7.2 mL/min/kg | 264 min | 1300 nM | 9 µM·h | 12 µM·h |  |
| CCCCNc1ncc2c(-c3ccc(CN4CCN(C)CC4)cc3)cn([C@H]3CC[C@H](O)CC3)c2n1 [listing 1 of 2 here] |  |  |  |  |  |  |  |  |  | inhibition [10]: Active; inhibition [11]: Active |
| CN1CCN(S(=O)(=O)c2ccc(-c3cn([C@H]4CC[C@H](O)CC4)c4nc(NCCC5CC5)ncc34)c(F)c2)CC1 | 1200 nM | 67% | 5.3 L/kg | 15 min | 76 mL/min/kg | 72 min | 420 nM | 0.69 µM·h | 1 µM·h |  |
| CCCCNc1ncc2c(-c3ccc(S(=O)(=O)N4CCOCC4)cc3)nn([C@H]3CC[C@H](O)CC3)c2n1 | 16000 nM | 0.3% | 0.43 L/kg | 30 min | 30 mL/min/kg | 138 min | 13 nM | 0.01 µM·h | 3.3 µM·h |  |
| CCCCNc1ncc2c(-c3ccc(CN4CCN(C)CC4)cc3)cn([C@H]3CC[C@H](O)CC3)c2n1 [listing 2 of 2 here] | 4100 nM | 100% | 2.3 L/kg | 30 min | 9.2 mL/min/kg | 228 min | 1600 nM | 9.2 µM·h | 9.2 µM·h | concentration at 0.5 h [12]: 1600 nM; IC50 [13]: 8.18 nM; inhibition in vivo at 3 mg/kg [14]: > 90%; fraction unbound at 0.5 h [15]: 0.014; Cp(f) [16]: 22 nM; IC50 [17]: 7.97 nM; IC50 [18]: 6.14 nM; IC50 [19]: 4.38 nM; IC50 [20]: 364 nM |
| CCCCNc1ncc2c(-c3ccc(S(=O)(=O)N4CCN(C)CC4)c(F)c3)cn([C@H]3CC[C@H](O)CC3)c2n1 |  |  |  |  |  |  |  |  |  | clearance [21]: 103 mL/min/kg; F [22]: 25%; Cmax [23]: 400 nM; AUC(0-t) [24]: 0.66 µM·h; half-life [25]: 48 min; AUC(0-t) [26]: 0.27 µM·h; Cmax [27]: 390 nM; Tmax [28]: 15 min; Vd [29]: 5.5 L/kg |
| CCCCNc1ncc2c(-c3ccc(S(=O)(=O)N4CCOCC4)cc3)cn([C@H]3CC[C@H](O)CC3)c2n1 | 7900 nM | 8.4% | 0.78 L/kg | 15 min | 70 mL/min/kg | 13.8 min | 160 nM | 0.12 µM·h | 1.4 µM·h |  |
| CCCCNc1ncc2c(-c3ccc(CN4CCN(C)CC4)cc3)cn([C@H]3CC[C@H](O)CC3)c2n1.Cl |  |  |  |  |  |  |  |  |  | Kinetic_solubility [30]: 38 µg/mL |
